The test concerns HCMEC/D3 cells. Kind of test: Cellular binding assay by flow cytometry. Format: cell-based, human. Particulars: p<0.001, n=3. The method in brief:
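HCMEC/D3 cells grown at 37°C in 5% CO2 to 70% confluence, detached, and pre-treated with heparanase I (10 U/ml) and III (2 U/ml) for 1.5 h at 37°C. Cells were then incubated 1 h on ice in 1% BSA/PBS with Atto 425-labelled CXCL8 or FITC-labelled peptide (5 µg/ml). Cells were washed twice (500 x g, 5 min) and signal read by flow cytometry; mean ± SE, n=3.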
(Flow cytometry measures light scatter and fluorescence of single cells or particles in a stream.)

For the substance “CXCL8: recombinant human CXCL8, labelled with Atto 425 for binding assays”, the “binding to HCMEC/D3 cells pre-treated with heparanase I&III” value is “significantly reduced”.

(Values after PMC5919120 (Journal of immunology (Baltimore, Md. : 1950), 2018).)
